Measured values as given in ChEMBL document CHEMBL1255355, “Characterization of a naturally occurring class D beta-lactamase from Achromobacter xylosoxidans” (Antimicrob Agents Chemother, 2008).
In brackets after ≈: the same amount, converted by molar mass. Activity calls are given as the source filed them. No cut-off for these calls is given here.

Columns and labels:
[1] = system: Achromobacter xylosoxidans; test: Ratio of Kcat to Km for Achromobacter xylosoxidans CIP69598 beta-lactamase OXA-114a expressed in Escherichia coli TOP10; design: unit not given here
Method in brief: (§1)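 OXA-114a purified from E. coli TOP10(p6S3) grown overnight in TS broth with kanamycin 30 μg/ml and ampicillin 50 μg/ml, by sonication, spermine, Q-Sepharose (pH 8.8) and S-Sepharose (pH 6.5) steps. Initial hydrolysis rates read by UV spectrophotometry at 30°C in 100 mM Tris-H2SO4-300 mM K2SO4 pH 7.0 with 10 mM NaHCO3. kcat and Km are means of three independent experiments.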

[2] = system: Achromobacter xylosoxidans; test: Antibacterial activity against Achromobacter xylosoxidans LOL in presence of 4 ug/ml clavulanic acid by agar dilution method; type: functional
Method in brief: (§2)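 MICs of β-lactams measured by agar dilution, with interpretation per CLSI guidelines. Combination tests used clavulanic acid or tazobactam at a fixed 4 μg/ml. Reference strain CIP69598 and clinical isolates MER, TB1, LOL and DUC, identified by API 32-GN. Cultures routinely grown in TS broth at 37°C.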

[3] = system: Achromobacter xylosoxidans; test: Activity of Achromobacter xylosoxidans CIP69598 beta-lactamase OXA-114a expressed in Escherichia coli TOP10 assessed as compound hydrolysis; method in brief: as §1
[4] = system: Achromobacter xylosoxidans; test: Antibacterial activity against Achromobacter xylosoxidans TB1 by agar dilution method; type: functional; method in brief: as §2
[5] = system: Achromobacter xylosoxidans; test: Antibacterial activity against Achromobacter xylosoxidans DUC in presence of 4 ug/ml clavulanic acid by agar dilution method; type: functional; method in brief: as §2
[6] = system: Achromobacter xylosoxidans; test: Antibacterial activity against Achromobacter xylosoxidans LOL by agar dilution method; type: functional; method in brief: as §2
[7] = system: Achromobacter xylosoxidans; test: Antibacterial activity against Achromobacter xylosoxidans CIP69598 in presence of 4 ug/ml clavulanic acid by agar dilution method; type: functional; method in brief: as §2
[8] = system: Escherichia coli; test: microbe, parasite or virus in culture; type: functional; settings: TOP10
[9] = system: Achromobacter xylosoxidans; test: Antibacterial activity against Achromobacter xylosoxidans TB1 in presence of 4 ug/ml clavulanic acid by agar dilution method; type: functional; method in brief: as §2
[10] = system: Escherichia coli; test: Antibacterial activity against Escherichia coli TOP10 by agar dilution method; type: functional
Method in brief: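 MIC determined by agar dilution; results interpreted per CLSI guidelines. E. coli TOP10 serves as the cloning host. Bacteria were routinely grown in Trypticase soy broth at 37°C.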

[11] = system: Achromobacter xylosoxidans; test: Antibacterial activity against Achromobacter xylosoxidans MER in presence of 4 ug/ml clavulanic acid by agar dilution method; type: functional; method in brief: as §2
[12] = system: Achromobacter xylosoxidans; test: Antibacterial activity against Achromobacter xylosoxidans MER by agar dilution method; type: functional; method in brief: as §2
[13] = system: Escherichia coli; test: Antibacterial activity against Escherichia coli TOP10 harboring recombinant p6S3 expressing beta lactamase OXA-114a in presence of 4 ug/ml clavulanic acid by agar dilution method; type: functional
Method in brief: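 Agar dilution MIC with clavulanic acid held at a fixed 4 μg/ml; interpreted per CLSI guidelines. Host E. coli TOP10 was electroporated with p6S3, a kanamycin-resistant pBK-CMV vector carrying a Sau3AI partial-digest fragment of A. xylosoxidans CIP69598 genomic DNA. Routine growth was in Trypticase soy broth at 37°C.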

[14] = system: Achromobacter xylosoxidans; test: Antibacterial activity against Achromobacter xylosoxidans CIP69598 by agar dilution method; type: functional; method in brief: as §2
[15] = system: Achromobacter xylosoxidans; test: Antibacterial activity against Achromobacter xylosoxidans DUC by agar dilution method; type: functional; method in brief: as §2
[16] = system: Escherichia coli; test: Antibacterial activity against Escherichia coli TOP10 in presence of 4 ug/ml clavulanic acid by agar dilution method; type: functional
Method in brief: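 Agar dilution MICs of β-lactams, with clavulanic acid held at a fixed 4 μg/ml alongside each β-lactam. Results were interpreted against CLSI guidelines. Strains were routinely grown in Trypticase soy broth at 37°C. The E. coli TOP10 host was tested, including TOP10 carrying a pBK-CMV clone of the chromosomal A. xylosoxidans CIP69598 class D β-lactamase gene.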

[17] = system: Achromobacter xylosoxidans; test: Induction of Achromobacter xylosoxidans CIP69598 beta-lactamase OXA-114a expressed in Escherichia coli TOP10 assessed as imipenem hydrolysis
Method in brief: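 Hydrolysis measured with 100 μM benzylpenicillin or imipenem as substrate. One unit hydrolyzes 1 μmol substrate/min. Protein measured against a bovine albumin standard.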

[18] = system: Achromobacter xylosoxidans; test: Antibacterial activity against Achromobacter xylosoxidans TB1 in presence of 4 ug/ml Tazobactam by agar dilution method; type: functional; method in brief: as §2
[19] = system: Escherichia coli; test: Antibacterial activity against Escherichia coli TOP10 harboring recombinant p6S3 expressing beta lactamase OXA-114a in presence of 4 ug/ml Tazobactam by agar dilution method; type: functional
Method in brief: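 MICs by agar dilution, with tazobactam held at a fixed 4 μg/ml and results read against CLSI guidelines. Strain is E. coli TOP10 carrying p6S3, a kanamycin-resistant pBK-CMV vector holding a partial Sau3AI fragment of A. xylosoxidans CIP69598 genomic DNA. It was selected on ticarcillin 50 mg/liter plus kanamycin 30 mg/liter. Cultures were routinely grown in TS broth at 37°C.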

[20] = system: Achromobacter xylosoxidans; test: Antibacterial activity against Achromobacter xylosoxidans CIP69598 in presence of 4 ug/ml Tazobactam by agar dilution method; type: functional; method in brief: as §2
[21] = system: Achromobacter xylosoxidans; test: Antibacterial activity against Achromobacter xylosoxidans LOL in presence of 4 ug/ml Tazobactam by agar dilution method; type: functional; method in brief: as §2
[22] = system: Escherichia coli; test: Antibacterial activity against Escherichia coli TOP10 in presence of 4 ug/ml Tazobactam by agar dilution method; type: functional
Method in brief: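 Plasmid-free E. coli TOP10 cloning host, tested by agar dilution MIC with tazobactam at a fixed 4 μg/ml and interpreted per CLSI guidelines. Cultures were routinely grown in Trypticase soy broth at 37°C.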

[23] = system: Achromobacter xylosoxidans; test: Antibacterial activity against Achromobacter xylosoxidans DUC in presence of 4 ug/ml Tazobactam by agar dilution method; type: functional; method in brief: as §2
[24] = Inhibition of Achromobacter xylosoxidans CIP69598 beta-lactamase OXA-114a expressed in Escherichia coli TOP10 assessed as reduction of benzyl-penicillin hydrolysis
Method in brief: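 Ki obtained by competition with benzylpenicillin as reporter substrate. Purified enzyme, 30°C, 100 mM Tris-H2SO4-300 mM K2SO4 pH 7.0 with 10 mM NaHCO3. Initial rates read by UV spectrophotometry. Means of three independent experiments.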

[25] = system: Achromobacter xylosoxidans; test: Antibacterial activity against Achromobacter xylosoxidans MER in presence of 4 ug/ml Tazobactam by agar dilution method; type: functional; method in brief: as §2

Structure (SMILES) | kcat [3] | MIC [4] | MIC [6] | MIC [8] | MIC [10] | MIC [12] | MIC [14] | MIC [15] | also measured
CC1(C)S[C@@H]2[C@H](NC(=O)[C@H](C(=O)O)c3ccsc3)C(=O)N2[C@H]1C(=O)O [TICARCILLIN] | 0.1 s⁻¹ | 1 µg/mL (≈ 2.6 µM) | > 64 µg/mL | 4 µg/mL (≈ 10.4 µM) | 2 µg/mL (≈ 5.2 µM) | 1 µg/mL (≈ 2.6 µM) | 4 µg/mL (≈ 10.4 µM) | 1 µg/mL (≈ 2.6 µM) | Ratio [1]: 2.5; MIC [2]: > 64 µg/mL; Km [3]: 40 µM; MIC [5]: 1 µg/mL; MIC [7]: 4 µg/mL; MIC [9]: 1 µg/mL; MIC [11]: 1 µg/mL; MIC [13]: 4 µg/mL; MIC [16]: 2 µg/mL
CC(C)(O/N=C(\C(=O)N[C@@H]1C(=O)N2C(C(=O)[O-])=C(C[n+]3ccccc3)CS[C@H]12)c1csc(N)n1)C(=O)O [CEFTAZIDIME] | < 0.01 s⁻¹ | 4 µg/mL (≈ 7.32 µM) | 4 µg/mL (≈ 7.32 µM) | 0.06 µg/mL (≈ 0.11 µM) | 0.06 µg/mL (≈ 0.11 µM) | 16 µg/mL (≈ 29.3 µM) | 4 µg/mL (≈ 7.32 µM) | 8 µg/mL (≈ 14.6 µM) | 
CC(=O)OCC1=C(C(=O)O)N2C(=O)[C@@H](NC(=O)Cc3cccs3)[C@H]2SC1 [CEPHALOTHIN] | 0.5 s⁻¹ | 32 µg/mL (≈ 80.7 µM) | > 64 µg/mL | 8 µg/mL (≈ 20.2 µM) | 2 µg/mL (≈ 5.04 µM) | 32 µg/mL (≈ 80.7 µM) | > 64 µg/mL | 32 µg/mL (≈ 80.7 µM) | Ratio [1]: 30; Km [3]: 15 µM
CO/N=C(\C(=O)N[C@@H]1C(=O)N2C(C(=O)O)=C(COC(N)=O)CS[C@H]12)c1ccco1 [CEFUROXIME] |  | > 64 µg/mL | > 64 µg/mL | 4 µg/mL (≈ 9.43 µM) | 2 µg/mL (≈ 4.71 µM) | > 64 µg/mL | > 64 µg/mL | > 64 µg/mL | 
C[C@H]1[C@H](NC(=O)/C(=N\OC(C)(C)C(=O)O)c2csc(N)n2)C(=O)N1S(=O)(=O)O [AZTREONAM] |  | > 64 µg/mL | > 64 µg/mL |  |  | > 64 µg/mL | > 64 µg/mL | > 64 µg/mL | 
Cc1onc(-c2ccccc2)c1C(=O)N[C@@H]1C(=O)N2[C@@H]1SC(C)(C)[C@@H]2C(=O)O | < 0.01 s⁻¹ |  |  |  |  |  |  |  | 
CC1(C)S[C@@H]2[C@H](NC(=O)Cc3ccccc3)C(=O)N2[C@H]1C(=O)O | 0.1 s⁻¹ |  |  |  |  |  |  |  | Ratio [1]: 10; Km [3]: 10 µM
CO/N=C(\C(=O)N[C@@H]1C(=O)N2C(C(=O)O)=C(COC(C)=O)CS[C@H]12)c1csc(N)n1 [CEFOTAXIME] | < 0.01 s⁻¹ | > 64 µg/mL | > 64 µg/mL | 0.25 µg/mL (≈ 0.549 µM) | 0.12 µg/mL (≈ 0.263 µM) | > 64 µg/mL | > 64 µg/mL | > 64 µg/mL | 
CO[C@@]1(NC(=O)Cc2cccs2)C(=O)N2C(C(=O)O)=C(COC(N)=O)CS[C@@H]21 [CEFOXITIN] | < 0.01 s⁻¹ | > 64 µg/mL | > 64 µg/mL | 4 µg/mL (≈ 9.36 µM) | 4 µg/mL (≈ 9.36 µM) | > 64 µg/mL | > 64 µg/mL | > 64 µg/mL | Activity [17]: inactive
CO[C@@]1(NC(=O)C(C(=O)O)c2ccc(O)cc2)C(=O)N2C(C(=O)O)=C(CSc3nnnn3C)CO[C@@H]21 (stereo not given in full) [MOXALACTAM] |  | 2 µg/mL (≈ 3.84 µM) | 1 µg/mL (≈ 1.92 µM) | 1 µg/mL (≈ 1.92 µM) | 1 µg/mL (≈ 1.92 µM) | 2 µg/mL (≈ 3.84 µM) | 2 µg/mL (≈ 3.84 µM) | 2 µg/mL (≈ 3.84 µM) | 
CC1(C)S[C@@H]2[C@H](NC(=O)[C@H](N)c3ccc(O)cc3)C(=O)N2[C@H]1C(=O)O [AMOXICILLIN] |  | 8 µg/mL (≈ 21.9 µM) | > 64 µg/mL | 16 µg/mL (≈ 43.8 µM) | 2 µg/mL (≈ 5.47 µM) | 2 µg/mL (≈ 5.47 µM) | 16 µg/mL (≈ 43.8 µM) | 1 µg/mL (≈ 2.74 µM) | MIC [2]: 8 µg/mL; MIC [5]: 1 µg/mL; MIC [7]: 4 µg/mL; MIC [9]: 8 µg/mL; MIC [11]: 1 µg/mL; MIC [13]: 16 µg/mL; MIC [16]: 2 µg/mL
C[C@@H](O)[C@H]1C(=O)N2C(C(=O)O)=C(SCCNC=N)C[C@H]12 [IMIPENEM ANHYDROUS] | > 0.1 s⁻¹ | 1 µg/mL (≈ 3.34 µM) | 4 µg/mL (≈ 13.4 µM) |  |  | 1 µg/mL (≈ 3.34 µM) | 4 µg/mL (≈ 13.4 µM) | 1 µg/mL (≈ 3.34 µM) | Km [3]: > 2000 µM; Activity [17]: inactive
CO/N=C(\C(=O)N[C@@H]1C(=O)N2C(C(=O)[O-])=C(C[N+]3(C)CCCC3)CS[C@H]12)c1csc(N)n1 |  | > 64 µg/mL | > 64 µg/mL | 0.12 µg/mL (≈ 0.25 µM) |  | > 64 µg/mL | 64 µg/mL (≈ 133 µM) | > 64 µg/mL | 
CCN1CCN(C(=O)N[C@@H](C(=O)N[C@@H]2C(=O)N3[C@@H]2SC(C)(C)[C@@H]3C(=O)O)c2ccccc2)C(=O)C1=O [PIPERACILLIN] | 0.5 s⁻¹ | 2 µg/mL (≈ 3.86 µM) | 4 µg/mL (≈ 7.73 µM) | 4 µg/mL (≈ 7.73 µM) | 1 µg/mL (≈ 1.93 µM) | 1 µg/mL (≈ 1.93 µM) | 1 µg/mL (≈ 1.93 µM) | 1 µg/mL (≈ 1.93 µM) | MIC [18]: 1 µg/mL; MIC [19]: 4 µg/mL; MIC [20]: 0.5 µg/mL; Ratio [1]: 100; MIC [21]: 4 µg/mL; MIC [22]: 1 µg/mL; MIC [23]: 0.5 µg/mL; Ki [24]: 1000 nM; MIC [25]: 0.5 µg/mL
